Measurements reported in ChEMBL document CHEMBL1144421, “Class II (IIa)-selective histone deacetylase inhibitors. 1. Synthesis and biological evaluation of novel (aryloxopropenyl)pyrrolyl hydroxyamides” (J Med Chem, 2005).
pIC50: −log10 of the molar value.

Key:
Histone deacetylase HD2 = molecular target: T1, Histone deacetylase HD2 (Zea mays, UniProt Q94F81); test: Inhibitory concentration against maize histone deacetylase 2
T1 sequence (Q94F81 whole entry): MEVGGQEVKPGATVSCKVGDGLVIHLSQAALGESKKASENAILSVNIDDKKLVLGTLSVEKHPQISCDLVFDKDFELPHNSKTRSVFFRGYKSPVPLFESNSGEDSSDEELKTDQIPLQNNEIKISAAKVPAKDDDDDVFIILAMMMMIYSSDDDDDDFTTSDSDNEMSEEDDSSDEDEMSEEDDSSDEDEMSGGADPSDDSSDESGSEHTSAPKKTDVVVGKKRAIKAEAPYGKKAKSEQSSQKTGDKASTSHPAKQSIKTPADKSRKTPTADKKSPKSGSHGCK
Method in brief: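 Maize HD2 deacetylase assay using [³H]acetate-prelabeled chicken reticulocyte histones (2 mg/mL, 10 µL) at 30 °C for 30 min. Released tritiated acetic acid was extracted with ethyl acetate after HCl/acetate stop, then scintillation counted. IC50 from triple determinations, given as mean ± SD of at least three experiments.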

[1] = Selectivity for class IIa HDACs as ratio of IC50 for maize histone deacetylase 1-B and 1-A
Method in brief: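 Maize HD1-B (class I homologue) and HD1-A (class IIa homologue) were each assayed on [³H]acetate-prelabeled chicken reticulocyte histones for 30 min at 30 °C. Released [³H]acetate was extracted with ethyl acetate and scintillation counted. IC50s came from dilutions starting at 40 µM, at least three experiments. Selectivity = IC50(HD1-B)/IC50(HD1-A).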

[2] = Inhibitory concentration against maize histone deacetylase 1-A (class IIa HDAC)
[3] = Inhibitory concentration against maize histone deacetylase 1-B (class I HDAC)
[4] = molecular target: T2, Histone deacetylase HD2 (Zea mays) (UniProt Q94F81); test: Inhibitory activity against maize histone deacetylase 2 at 40 uM
T2 sequence (whole entry): T1 sequence (Q94F81 whole entry)
Method in brief: (§1)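 Maize HD2 enzyme preincubated at 30 °C, then incubated 30 min with [³H]acetate-prelabeled chicken reticulocyte core histones (10 µL of 2 mg/mL) as substrate. Reaction stopped with 1 M HCl/0.4 M acetate. Released [³H]acetic acid was extracted into ethyl acetate and counted by liquid scintillation. Percent inhibition at one fixed concentration; means of at least three separate experiments. Blank solvent served as negative control.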

[5] = molecular target: T2, Histone deacetylase HD2 (Zea mays); test: Inhibitory activity against maize histone deacetylase 2 at 23.6 uM; method in brief: as §1
[6] = molecular target: T2, Histone deacetylase HD2 (Zea mays); test: Inhibitory activity against maize histone deacetylase 2 at 20.5 uM; method in brief: as §1
[7] = molecular target: T2, Histone deacetylase HD2 (Zea mays); test: Inhibitory activity against maize histone deacetylase 2 at 24.5 uM; method in brief: as §1
[8] = molecular target: T2, Histone deacetylase HD2 (Zea mays); test: Inhibitory activity against maize histone deacetylase 2 at 23.3 uM; method in brief: as §1
[9] = molecular target: T2, Histone deacetylase HD2 (Zea mays); test: Inhibitory activity against maize histone deacetylase 2 at 24.8 uM; method in brief: as §1
[10] = molecular target: T2, Histone deacetylase HD2 (Zea mays); test: Inhibitory activity against maize histone deacetylase 2 at 23.7 uM; method in brief: as §1
[11] = molecular target: T2, Histone deacetylase HD2 (Zea mays); test: Inhibitory activity against maize histone deacetylase 2 at 26 uM; method in brief: as §1
[12] = molecular target: T2, Histone deacetylase HD2 (Zea mays); conditions: 22.2 uM
[13] = molecular target: T2, Histone deacetylase HD2 (Zea mays); test: Inhibitory activity against maize histone deacetylase 2 at 21.1 uM; method in brief: as §1
[14] = molecular target: T2, Histone deacetylase HD2 (Zea mays); test: Inhibitory activity against maize histone deacetylase 2 at 20.6 uM; method in brief: as §1
[15] = molecular target: T2, Histone deacetylase HD2 (Zea mays); test: Inhibitory activity against maize histone deacetylase 2 at 20.2 uM; method in brief: as §1
[16] = molecular target: T2, Histone deacetylase HD2 (Zea mays); test: Inhibitory activity against maize histone deacetylase 2 at 25.2 uM; method in brief: as §1

pIC50 (Histone deacetylase HD2)	SI [1]	pIC50 [2]	pIC50 [3]	SMILES	also measured
5.70	2.2	6.35	6.01	O=C(CCCCCCC(=O)Nc1ccc([C@H]2O[C@@H](CSc3nc(-c4ccccc4)c(-c4ccccc4)o3)C[C@@H](c3ccc(CO)cc3)O2)cc1)NO [TUBACIN]	inhibition [4]: 92.9%
6.60		6.80	6.77	COc1ccccc1C(=O)/C=C/c1cc(/C=C/C(=O)NO)n(C)c1	inhibition [5]: 95.7%
6.27		6.41	6.22	COc1cccc(C(=O)/C=C/c2cc(/C=C/C(=O)NO)n(C)c2)c1	inhibition [5]: 78.2%
5.68		5.80	5.96	Cn1cc(/C=C/C(=O)c2cccc(Br)c2)cc1/C=C/C(=O)NO	inhibition [6]: 76.8%
4.45		4.80	4.60	Cn1cc(/C=C/C(=O)c2ccc(F)cc2)cc1/C=C/C(=O)NO	inhibition [7]: 33.2%
	32	7.30	5.80	Cn1cc(/C=C/C(=O)c2ccccc2Cl)cc1/C=C/C(=O)NO	inhibition [8]: 79.1%
		9.10	9.40	CC(/C=C/C(=O)NO)=C\[C@@H](C)C(=O)c1ccc(N(C)C)cc1 [TRICHOSTATIN]	
	6.5	7.22	6.41	Cc1ccccc1C(=O)/C=C/c1cc(/C=C/C(=O)NO)n(C)c1	inhibition [9]: 96%
6.24		6.10	6.10	COc1ccc(C(=O)/C=C/c2cc(/C=C/C(=O)NO)n(C)c2)cc1	inhibition [5]: 74.2%
4.55		4.69	4.61	Cn1cc(/C=C/C(=O)c2ccc(Br)cc2)cc1/C=C/C(=O)NO	inhibition [6]: 41.7%
	14.7	6.77	5.60	Cc1cccc(C(=O)/C=C/c2cc(/C=C/C(=O)NO)n(C)c2)c1	inhibition [9]: 72%
6.38	20.4	6.66	5.35	CC/C(=C\c1cc(/C=C/C(=O)NO)n(C)c1)C(=O)c1ccccc1	inhibition [10]: 93%
6.17		6.11	6.24	C/C(=C\c1cc(/C=C/C(=O)NO)n(C)c1)C(=O)c1ccccc1	inhibition [9]: 89.9%
		6.72	6.59	Cn1cc(/C=C/C(=O)c2ccccc2)cc1/C=C/C(=O)NO	inhibition [11]: 92.3%
6.70	33	8.00	6.48	Cn1cc(/C=C/C(=O)c2cccc3ccccc23)cc1/C=C/C(=O)NO	inhibition [12]: 92%
		4.73	4.53	Cn1cc(/C=C/C(=O)c2ccc(Cl)cc2)cc1/C=C/C(=O)NO	inhibition [8]: 45.5%
6.44		6.68	6.74	Cn1cc(/C=C/C(=O)c2ccccc2Br)cc1/C=C/C(=O)NO	inhibition [6]: 92.4%
4.31	17.1	5.03	3.80	Cn1cc(/C=C/C(=O)c2cccc(C(F)(F)F)c2)cc1/C=C/C(=O)NO	inhibition [13]: 46.1%
5.15	34	7.00	5.47	Cn1cc(/C=C/C(=O)c2ccccc2F)cc1/C=C/C(=O)NO	inhibition [7]: 73.9%
	9.6	6.30	5.32	Cc1ccc(C(=O)/C=C/c2cc(/C=C/C(=O)NO)n(C)c2)cc1	inhibition [9]: 65%
4.58	14.4	5.66	4.50	Cn1cc(/C=C/C(=O)c2ccc(-c3ccccc3)cc2)cc1/C=C/C(=O)NO	inhibition [14]: 34%
4.66	176	6.66	4.41	Cn1cc(/C=C/C(=O)c2cccc(F)c2)cc1/C=C/C(=O)NO	inhibition [7]: 56.5%
3.75	3.3	4.05	3.53	Cn1cc(/C=C/C(=O)c2cccc(OC(F)(F)F)c2)cc1/C=C/C(=O)NO	inhibition [15]: 19.5%
	71.4	6.36	4.50	Cn1cc(/C=C/C(=O)c2cccc(Cl)c2)cc1/C=C/C(=O)NO	inhibition [8]: 49%
5.74	45	7.40		Cn1cc(/C=C/C(=O)c2ccc3ccccc3c2)cc1/C=C/C(=O)NO	inhibition [16]: 62.9%
